Experimental data from ChEMBL document CHEMBL4261629 (Bioorg Med Chem, 2018).
Active and inactive are the calls of the source. No cut-off for these calls is given here.

What was measured:
[1] = target: T1, Protein deacetylase HDAC6 (Homo sapiens, UniProt Q9UBN7); assay: Inhibition of recombinant human HDAC6 using fluorogenic HDAC substrate preincubated for 15 mins followed by substrate addition and measured after 30 mins by fluorescence analysis
T1 sequence (Q9UBN7 whole entry): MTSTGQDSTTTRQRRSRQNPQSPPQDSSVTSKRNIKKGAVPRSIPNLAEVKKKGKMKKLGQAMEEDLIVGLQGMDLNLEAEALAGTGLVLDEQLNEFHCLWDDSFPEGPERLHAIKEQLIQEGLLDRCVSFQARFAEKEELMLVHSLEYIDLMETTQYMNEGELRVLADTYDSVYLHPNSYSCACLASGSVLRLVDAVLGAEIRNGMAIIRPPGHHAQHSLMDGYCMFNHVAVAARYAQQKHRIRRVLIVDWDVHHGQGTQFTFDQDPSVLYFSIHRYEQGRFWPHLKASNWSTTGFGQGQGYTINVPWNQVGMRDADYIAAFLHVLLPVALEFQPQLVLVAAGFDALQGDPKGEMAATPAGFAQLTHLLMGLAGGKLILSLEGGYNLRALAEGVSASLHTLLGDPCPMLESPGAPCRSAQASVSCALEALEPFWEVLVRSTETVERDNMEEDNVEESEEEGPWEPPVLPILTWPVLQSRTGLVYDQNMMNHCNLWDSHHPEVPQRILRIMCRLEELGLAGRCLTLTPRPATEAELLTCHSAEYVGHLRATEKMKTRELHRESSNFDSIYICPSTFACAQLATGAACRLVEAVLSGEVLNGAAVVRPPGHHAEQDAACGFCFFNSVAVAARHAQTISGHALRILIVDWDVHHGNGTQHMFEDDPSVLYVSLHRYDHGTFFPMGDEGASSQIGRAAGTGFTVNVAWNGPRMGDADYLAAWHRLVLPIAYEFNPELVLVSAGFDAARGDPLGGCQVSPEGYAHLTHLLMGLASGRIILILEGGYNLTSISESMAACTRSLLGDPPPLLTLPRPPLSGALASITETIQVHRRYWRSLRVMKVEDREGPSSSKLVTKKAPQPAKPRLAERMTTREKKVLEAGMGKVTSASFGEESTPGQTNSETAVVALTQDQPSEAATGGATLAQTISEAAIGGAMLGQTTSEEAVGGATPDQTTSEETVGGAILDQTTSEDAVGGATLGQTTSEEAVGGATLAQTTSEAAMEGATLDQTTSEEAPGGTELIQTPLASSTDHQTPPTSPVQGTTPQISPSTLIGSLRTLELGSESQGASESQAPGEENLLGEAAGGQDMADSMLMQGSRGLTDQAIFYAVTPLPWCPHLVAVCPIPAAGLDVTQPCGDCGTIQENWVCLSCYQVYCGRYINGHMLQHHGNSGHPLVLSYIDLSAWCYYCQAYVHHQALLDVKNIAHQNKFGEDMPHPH

[2] = Antioxidant activity assessed as tert-butyl hydroperoxide radical scavenging at 10 uM up to 200 mins; assay type: functional
How it was run: (§1)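 Kinetic peroxide scavenging by GSH at 25 °C in 100 mM phosphate buffer, pH 7.5. Final conditions: EDTA 1 mM, GSH 0.25 mM, NADPH 0.50 mM, glutathione reductase 1.3 unit·mL-1, peroxide 0.20 mM (H2O2, t-BuOOH or Cum-OOH), catalyst 10 μM. Scavenging was followed over time, and maximal scavenging was derived. Mean ± SE, three independent experiments.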

PC-12 [3] = assay: Cytoprotective activity against H2O2-induced damage in rat PC12 cells assessed as decrease in ROS accumulation preincubated for 24 hrs followed by H2O2 challenge measured after 12 hrs by DCFH-DA dye-based fluorescence analysis; assay type: functional, cell-based
How it was run: (§2)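 Intracellular ROS was detected by DCFH-DA staining, which esterases deacetylate and ROS oxidise to fluorescent dichlorofluorescein. Fluorescence was quantified on a microplate reader.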

PC-12 [4] = assay: Cytoprotective activity against H2O2-induced damage in rat PC12 cells assessed as decrease in ROS accumulation preincubated for 24 hrs followed by H2O2 challenge measured after 12 hrs by DCFH-DA dye-based inverted fluorescence microscopic analysis; assay type: functional, cell-based
How it was run: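 PC12 cells were pretreated with compound (5 or 10 µM), then challenged with H2O2 and stained with DCFH-DA to show ROS. Fluorescence images were taken by inverted fluorescence microscopy.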

PC-12 [5] = assay: Neuroprotective activity against H2O2-induced toxicity in rat PC12 cells assessed as cell viability at 5 to 10 uM pretreated for 24 hrs followed by H2O2 challenge and measured after 12 hrs coincubated with tubastatin A by MTT assay relative to control; assay type: functional
How it was run: (§3)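 Medium was replaced with fresh medium containing H2O2 (400 μM) or 6-OHDA (200 μM), and incubation continued 12 h. Viability was read by MTT assay. Mean ± SD, three independent experiments.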

[6] = Antioxidant activity assessed as cumene hydroperoxide radical scavenging at 10 uM up to 200 mins; assay type: functional; how it was run: as §1
PC-12 [7] = assay: Cytotoxicity against rat PC12 cells at 20 uM after 24 hrs by MTT assay; assay type: cell-based; details: pc-12, 24 h
[8] = Antioxidant activity assessed as H2O2 radical scavenging at 10 uM up to 200 mins; assay type: functional; how it was run: as §1
PC-12 [9] = assay: Antioxidant activity against H2O2-induced oxidative stress in rat PC12 cells assessed as decrease in ROS accumulation preincubated for 24 hrs followed by H2O2 challenge and measured after 12 hrs coincubated with tubastatin A by DCFH-DA dye-based fluorescence analysis; assay type: functional, cell-based; how it was run: as §2
PC-12 [10] = assay: Cytotoxicity against rat PC12 cells at 20 uM in presence of tubastantin A after 24 hrs by MTT assay; assay type: cell-based; details: pc-12, 24 h
PC-12 [11] = assay: Neuroprotective activity against 6-OHDA-induced toxicity in rat PC12 cells assessed as increase in cell viability at 5 uM pretreated for 24 hrs followed by 6-OHDA challenge and measured after 12 hrs by MTT assay; assay type: functional, cell-based; how it was run: as §3
PC-12 [12] = assay: Neuroprotective activity against H2O2-induced toxicity in rat PC12 cells assessed as cell viability at 10 uM pretreated for 24 hrs followed by H2O2 challenge and measured after 12 hrs by MTT assay relative to control; assay type: functional, cell-based; how it was run: as §3
PC-12 [13] = assay: Antioxidant activity against H2O2-induced oxidative stress in rat PC12 cells assessed as decrease in ROS accumulation at 5 uM preincubated for 24 hrs followed by H2O2 challenge and measured after 12 hrs coincubated with tubastatin A by DCFH-DA dye-based fluorescence analysis; assay type: functional, cell-based; how it was run: as §2
PC-12 [14] = assay: Neuroprotective activity against 6-OHDA-induced toxicity in rat PC12 cells assessed as increase in cell viability at 5 to 10 uM pretreated for 24 hrs followed by 6-OHDA challenge and measured after 12 hrs coincubated with tubastatin A by MTT assay; assay type: functional, cell-based; how it was run: as §3
PC-12 [15] = assay: Neuroprotective activity against 6-OHDA-induced toxicity in rat PC12 cells assessed as increase in cell viability at 10 uM pretreated for 24 hrs followed by 6-OHDA challenge and measured after 12 hrs by MTT assay; assay type: functional, cell-based; how it was run: as §3
PC-12 [16] = assay: Antioxidant activity against H2O2-induced oxidative stress in rat PC12 cells assessed as decrease in ROS accumulation at 5 uM preincubated for 24 hrs followed by H2O2 challenge and measured after 12 hrs by DCFH-DA dye-based fluorescence analysis; assay type: functional, cell-based; how it was run: as §2
Histone deacetylase 3 = Histone deacetylase 3 (Homo sapiens, UniProt O15379); assay: Inhibition of recombinant human HDAC3 using fluorogenic HDAC substrate after 30 mins by fluorescence analysis
Histone deacetylase 3, sequence (O15379 whole entry): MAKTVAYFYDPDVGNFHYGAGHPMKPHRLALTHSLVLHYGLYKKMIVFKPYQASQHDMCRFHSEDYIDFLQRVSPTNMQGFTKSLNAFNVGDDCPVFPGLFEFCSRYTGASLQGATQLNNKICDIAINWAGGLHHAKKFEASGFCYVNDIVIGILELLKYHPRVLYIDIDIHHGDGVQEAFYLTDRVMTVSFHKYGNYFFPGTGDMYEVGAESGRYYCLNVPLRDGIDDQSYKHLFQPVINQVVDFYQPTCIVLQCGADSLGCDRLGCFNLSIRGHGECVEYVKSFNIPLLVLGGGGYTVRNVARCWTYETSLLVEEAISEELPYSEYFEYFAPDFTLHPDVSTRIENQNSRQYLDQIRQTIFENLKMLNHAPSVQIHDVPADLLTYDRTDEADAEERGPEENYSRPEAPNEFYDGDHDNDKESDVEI

O=C(/C=C/c1ccc(-n2[se]c3ccccc3c2=O)cc1)NO
IC50 [1]: 679 nM

O=c1c2ccccc2[se]n1-c1ccccc1 [EBSELEN]
IC50 [1]: 11500 nM
Activity [2]: 71%
Activity (PC-12 [3]): Active
Activity (PC-12 [4]): Active
Activity (PC-12 [5]): 90%
Activity [6]: 29%
Activity (PC-12 [7]): Non-Toxic
Activity [8]: 51%
Activity (PC-12 [9]): Active
Activity (PC-12 [10]): Non-Toxic
Activity (PC-12 [11]): Active
Activity (PC-12 [12]): Active
Activity (PC-12 [13]): Active
Activity (PC-12 [14]): Active
Activity (PC-12 [15]): Active
Activity (PC-12 [16]): Active

O=C(CCCCCCn1[se]c2ccccc2c1=O)NO
IC50 [1]: 19 nM
Activity [2]: 41%
Activity [6]: 25%
IC50 (Histone deacetylase 3): 164 nM
Activity [8]: 41%

O=C(NO)c1cnc(N2CCC(n3[se]c4ccccc4c3=O)CC2)nc1
IC50 [1]: 968 nM

O=C(CCCCCCOc1ccc(-n2[se]c3ccccc3c2=O)cc1)NO
IC50 [1]: 181 nM

O=C(NO)c1ccc(Cn2[se]c3ccc(F)cc3c2=O)cc1
IC50 [1]: 178 nM

O=C(CCCCCOc1ccc(-n2[se]c3ccccc3c2=O)cc1)NO
IC50 [1]: 508 nM

O=C(CCc1ccc(-n2[se]c3ccccc3c2=O)cc1)NO
IC50 [1]: 1140 nM

O=C(CCCCCn1[se]c2ccccc2c1=O)NO
IC50 [1]: 181 nM
